Compounds with a hit are over-represented: about 3% of the library has one in this group of screens.
PLCg1 inh: inhibitors of human phospholipase C gamma1; P19174; purified PLC-gamma1, fluorogenic substrate, fluorescence; inhibition, % at 12.2 µM; 370,000 tested, 0.84% active; in the data active = inhibition above about 9.5%
proKLK7 act: proKLK7 (human) activation, primary screen; P49862; 370,000 tested, 0.9% active; activation, % at 7 µM; purified proKLK7, EDANS-DABCYL substrate fluorescence; 100% is mature enzyme control, 0% vehicle; AID 652039;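 active = activation above the mean of all tested compounds plus 3 SD, computed per campaign excluding outliers beyond control limits, cut at about 13% in these data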
DDE Tn6 FP inh: disrupts Tn6 cyclic peptide binding to fibrin D-Dimer-E complex; 370,000 tested, 0.21% active; Fibrin DD(E) TRITC-Tn6 fluorescence polarization displacement; P02675; inhibition, % at 8.3 µM; AID 720509;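 active = inhibition above a per-campaign cutoff: mean of compounds within control limits plus 3 SD, cut at about 15% in these data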;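 note: 0% = median of all compound wells on the plate and 100% = blocking peptide control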
CendR NRP1 mod: NRP-1/CendR interaction modulation | FAM-RPARPAR peptide binding to NRP-1, fluorescence polarization | inhibition, % at 25 µM | 360,000 tested, 0.85% active | AID 602438;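 active = inhibition or corrected inhibition above about 18%, plus a signal ratio from 0.5 to 1.5, limit read from the data, passing the limit was not always enough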
Target sequence (O14786 whole entry, looked up): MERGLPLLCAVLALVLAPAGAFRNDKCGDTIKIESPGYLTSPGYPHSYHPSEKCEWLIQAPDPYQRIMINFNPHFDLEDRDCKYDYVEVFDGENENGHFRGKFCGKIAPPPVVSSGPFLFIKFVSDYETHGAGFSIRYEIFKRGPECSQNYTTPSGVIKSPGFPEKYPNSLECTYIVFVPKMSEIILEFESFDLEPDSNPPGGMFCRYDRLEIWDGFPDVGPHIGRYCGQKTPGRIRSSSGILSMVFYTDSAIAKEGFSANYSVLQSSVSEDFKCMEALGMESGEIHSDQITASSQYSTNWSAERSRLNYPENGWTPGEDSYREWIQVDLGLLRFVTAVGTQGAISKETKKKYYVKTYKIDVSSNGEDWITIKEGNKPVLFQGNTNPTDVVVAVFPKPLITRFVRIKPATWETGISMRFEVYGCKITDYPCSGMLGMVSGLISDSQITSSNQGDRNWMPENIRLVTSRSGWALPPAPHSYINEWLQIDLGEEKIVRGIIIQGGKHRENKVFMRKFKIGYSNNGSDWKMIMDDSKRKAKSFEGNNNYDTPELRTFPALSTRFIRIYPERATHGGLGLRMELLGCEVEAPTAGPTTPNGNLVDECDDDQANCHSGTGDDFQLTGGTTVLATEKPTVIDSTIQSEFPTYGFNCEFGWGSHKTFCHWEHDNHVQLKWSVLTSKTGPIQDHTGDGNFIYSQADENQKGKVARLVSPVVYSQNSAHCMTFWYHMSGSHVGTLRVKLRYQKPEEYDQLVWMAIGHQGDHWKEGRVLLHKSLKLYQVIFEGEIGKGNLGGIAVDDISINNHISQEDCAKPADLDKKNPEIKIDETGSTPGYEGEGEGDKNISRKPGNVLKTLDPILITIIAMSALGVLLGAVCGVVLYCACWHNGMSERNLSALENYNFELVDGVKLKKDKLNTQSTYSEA
PLC-beta3 inh: blocks human PLC-beta3 enzyme activity; Purified PLC-beta3, fluorogenic substrate, fluorescence; inhibition, % at 12.2 µM; 370,000 tested, 0.18% active; AID 720704;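 note: 0% = median of compound wells on plate and 100% = full blocker control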
DDE Tn7 FP inh: DD(E)-Tn7 binding inhibition, primary FP screen; P02675; inhibition, % at 8.3 µM; FP displacement of FITC-Tn7 peptide from fibrin DD(E); 0% = median of compound wells per plate; 370,000 tested, 0.13% active;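 active = inhibition above the mean of compounds falling within the control limits plus 3 SD of them, cut at about 14% in these data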;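 note: 0% = plate median of compound wells and 100% = 10 µM Aha-Tn7 peptide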
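Assay system: Human fibrin DD(E) protein | Medium: Tris buffer with calcium and detergent, pH 7.8 | Reagent: 0.1 µM fluorescent Tn7 | Compound dosing: Single point at 8.3 µM | Times: 10 min preincubation, 3 h with tracer, room temperature | Detection: Fluorescence polarization of the labelled Tn7 tracer | Controls: Aha-Tn7 high control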
PLCgamma1 ctr: PLC-gamma1 inhibition, counter-screen for PLC-beta3 hits. shares compounds with PLCg1 inh. purified PLC-gamma1, fluorogenic substrate, fluorescence. inhibition, % at 12.3 µM. 3,300 tested, 3.1% active; in the data active = inhibition above about 9.5%
PLCbeta3 conf: confirmation of human PLC-beta3 inhibitors; shares compounds with PLCg1 inh; purified PLC-beta3, fluorogenic substrate fluorescence; inhibition, % at 12.3 µM; 3,300 tested, 1% active; AID 743261
The depositor's hits bear a star; i = inactive; x = no result given. Cut-off read from the data, not from the text of the source, unless noted: active = inhibition above about 11%; inactive = the rest.

SMILES | PLCg1 inh | proKLK7 act | DDE Tn6 FP inh | CendR NRP1 mod | PLC-beta3 inh | DDE Tn7 FP inh | PLCgamma1 ctr | PLCbeta3 conf
O=C(COc1ccccc1)N1CCN(c2ccc([N+](=O)[O-])c(N3CCCCC3)c2)CC1 | 11.7* | 0.4 | -1.3 | -9.1 | 3.4 | -3.2 | -0.2 | 2.9
O=C1OC[C@H]2CCCC[C@@H](CO)ON12 | 9.6* | -0.3 | -1.7 | -12.1 | 1.5 | -8.6 | 0.2 | -0.2
CNC[C@@H](Cc1ccccc1)NC[C@@H](CC1CCCCC1)NCCCc1ccccc1 | 12.8* | -0.9 | -2.2 | -6.7 | 6.3 | -0.4 | 0.7 | 1.3
CC(=O)c1cccc(NC(=O)C2C3C=CC(C3=C(c3ccccc3)c3ccccc3)C2C(=O)O)c1 (configuration not stated) | 10.2* | 0.6 | 2.7 | -28.2 | -12.8 | 0.9 | -8.2 | -11.7
COc1ccccc1CNC(=O)CN(Cc1ccc(Cl)cc1)S(C)(=O)=O | 3.3 | 0.3 | 7.3 | -35.9 | 11.0* | -9.0 | -3.4 | 2.1
C/C=C/C(=O)OCC(=O)Nc1ccccc1Br | 9.6* | 0.7 | -8.1 | -5.0 | -0.2 | -8.5 | -6.4 | -1.0
COc1ccc(CNC(=O)CSc2nc3ccc(C)cc3[nH]2)cc1 | 3.0 | 0.2 | -6.3 | 3.9 | -1.8 | -7.5 | x | x
CCCCCCCCCCOC(=O)Cn1c(COc2ccccc2)[n+](C)c2ccccc21 | 9.5* | 0.2 | 1.4 | 5.3 | -0.3 | 0.6 | -5.0 | -5.3
COc1ccc(OC)c(-c2csc(NC(=O)COC(=O)C3(C)CC3(Cl)Cl)n2)c1 (configuration not stated) | 15.8* | 0.9 | 1.0 | 5.1 | 0.2 | -7.2 | -1.8 | -4.0
Fc1ccc(-c2n[nH]c(=S)n2N=Cc2ccc(-c3ccccc3)cc2)cc1 | -1.6 | 0.2 | 3.1 | x | -2.2 | -3.5 | x | x
CCN(C(=O)c1cc2c(=O)n3ccccc3nc2s1)C1CCCCC1 | i | 12.3 | -10.2 | -8.4 | i | -4.9 | x | x
CN(C)S(=O)(=O)c1cc([N+](=O)[O-])ccc1N1CCCCCC1 | 10.1* | -0.1 | 0.9 | 9.0 | 9.2 | -3.6 | -3.0 | -2.8
CC(=O)Nc1ccc(S(=O)(=O)NCc2cn3c(C)csc3n2)cc1 | 0.0 | -0.3 | -1.8 | -2.8 | 1.0 | 5.0 | x | x
c1cn2c(-c3ccoc3)cncc2n1 | -69.6 | -1.5 | 0.8 | 4.6 | -84.4 | 4.7 | x | x
O=C(CCC(=O)N1CCCc2ccccc21)N1CCN(S(=O)(=O)c2ccccc2)CC1 | 10.6* | 0.2 | -6.8 | 27.9* | 9.5 | -3.7 | -6.0 | -4.4
Cc1ccccc1NS(=O)(=O)c1ccc(C)c(NS(C)(=O)=O)c1C | 9.9* | 0.2 | -4.0 | 0.9 | -1.5 | 8.8 | 2.3 | 0.5
Cc1noc(C)c1COC(=O)COc1ccc(C#N)cc1 | 0.8 | -0.2 | -0.5 | 3.3 | 1.7 | 3.1 | x | x
CCn1c(=S)[nH]c2cc(Cl)ccc21 | -1.3 | -0.2 | -1.1 | -7.8 | -8.0 | 0.8 | x | x
COCCOC(=O)C1=C(C)NC(=O)NC1c1cn(-c2ccccc2)nc1-c1cccs1 (configuration not stated) | -3.4 | 0.2 | 7.5 | -3.0 | -7.0 | 1.2 | x | x
COc1ccc(C2(C(=O)Nc3ccc(OC)cc3OC)CCCC2)cc1 | 1.9 | -0.7 | -0.3 | 0.0 | 4.3 | -0.6 | x | x
Cc1[nH][nH]c(=O)c1C(c1ccc(-c2ccc(F)cc2)o1)c1c(C)[nH][nH]c1=O | 10.6* | 0.3 | -4.1 | -3.7 | 3.3 | -7.5 | -5.3 | -1.3
CCCC(=O)Nc1ccc(N2CCN(C(=O)c3cc4ccccc4o3)CC2)cc1 | 11.3* | 0.4 | 2.2 | 2.4 | 1.7 | 2.6 | -6.0 | -0.8
O=C(Cc1ccccc1)NCCCN1CCN(CCCNC(=O)Cc2ccccc2)CC1 | 11.4* | 0.6 | -4.4 | -8.4 | 5.4 | -3.7 | -4.7 | -3.1
O=C(OCc1cn(Cc2cc(F)ccc2F)nn1)N1CCOCC1 | -0.1 | -0.5 | 7.0 | x | 0.8 | -1.4 | x | x

Assay outcomes deposited in PubChem by several laboratories.
